Measured values as given in ChEMBL document CHEMBL1157820, “Vaccinia virus virulence factor N1L is a novel promising target for antiviral therapeutic intervention” (J Med Chem, 2010).
The source made the active and inactive calls. The calls are words filed in the database; no cut-off is given here.

Legend:
N1L [1] = target: T1, N1L (Vaccinia virus, UniProt Q49PX0); assay: Displacement of FITC-conjugated BH3-Bak peptide from Vaccinia virus recombinant N1L expressed in Escherichia coli BL21 (DE3) by fluorescence polarization assay; design: species or system Orthopoxvirus vaccinia
T1 sequence (Q49PX0 whole entry): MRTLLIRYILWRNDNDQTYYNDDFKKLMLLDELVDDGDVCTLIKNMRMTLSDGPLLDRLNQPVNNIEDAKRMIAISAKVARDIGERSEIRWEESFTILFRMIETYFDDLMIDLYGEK
Summary of the method: (§1)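 Fluorescence polarization competition: N1L or Bcl-XL incubated with 10 nM BH3-Bak peptide and titrated ligand. Bcl-XL run on the same plate as N1L. N1L tested at several concentrations, none below 500 nM. Normalized polarization vs log ligand fit to a variable-slope dose-response curve for competitive IC50.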

N1L [2] = target: T1, N1L; assay: Displacement of FITC-conjugated BH3-Bak peptide from 1 uM Vaccinia virus recombinant N1L expressed in Escherichia coli BL21 (DE3) by fluorescence polarization assay; design: species or system Orthopoxvirus vaccinia; summary of the method: as §1
N1L [3] = target: T1, N1L; assay: Displacement of FITC-conjugated BH3-Bak peptide from 0.5 uM Vaccinia virus recombinant N1L expressed in Escherichia coli BL21 (DE3) by fluorescence polarization assay; design: species or system Orthopoxvirus vaccinia; summary of the method: as §1
[4] = Cytotoxicity against african green monkey CV1 cells at >100 uM after 2.5 day by ATP lite assay; type: cell-based; settings: chlorocebus aethiops, cv-1, 60 h
HT-1080 = assay: Cytotoxicity against human HT1080 cells at >100 uM after 2.5 day by ATP lite assay; type: cell-based; settings: ht-1080, 60 h
[5] = Therapeutic index, ratio of TC50 for african green monkey CV1 cells to EC50 for GFP-expressing Vaccinia virus WR infected in african green monkey CV1 cells; type: cell-based, CV-1; settings: read-out: TI
[6] = Therapeutic index, ratio of TC50 for human HT1080 cells to EC50 for GFP-expressing Vaccinia virus WR infected in human HT1080 cells; type: cell-based, HT-1080; settings: read-out: TI
N1L (Vaccinia virus) [7] = target: N1L (Vaccinia virus) (UniProt Q49PX0); assay: Binding affinity to Vaccinia virus recombinant N1L expressed in Escherichia coli BL21 (DE3) assessed as protein melting temperature at 214 uM by differential scanning calorimetry; settings: Orthopoxvirus vaccinia
Summary of the method: (§2)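 Differential scanning calorimetry of recombinant N1L at 1.0 mg/ml (71 μM) in PBS with 2 or 5% DMSO, plus 214 μM compound, against a DMSO-only reference. Scanned at 1 K/min under 3.0 atm. Melting temperature (Tm) is taken from the peak, and enthalpy of unfolding (ΔH) from the area under the DSC peak.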

N1L (Vaccinia virus) [8] = target: N1L (Vaccinia virus) (UniProt Q49PX0); assay: Binding affinity to Vaccinia virus recombinant N1L expressed in Escherichia coli BL21 (DE3) assessed as effect on enthalpy of protein unfolding at 214 uM by differential scanning calorimetry; settings: Orthopoxvirus vaccinia; summary of the method: as §2
N1L (Vaccinia virus) [9] = target: N1L (Vaccinia virus) (UniProt Q49PX0); assay: Destabilizing effect on Vaccinia virus recombinant N1L expressed in Escherichia coli BL21 (DE3) assessed as decrease in equilibrium constant of protein dimerization at 100 uM by analytical ultracentrifugation; settings: Orthopoxvirus vaccinia
Summary of the method: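 Sedimentation equilibrium AUC of N1L in PBS at 0.45, 0.15 and 0.05 mg/ml, with 2% DMSO and compound at 50–100 μM. Spun at 20,000 rpm, 20 °C, 24 h. Data fit to a monomer–dimer or monomer–dimer–tetramer equilibrium model to obtain the dimerization KD.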

[10] = Displacement of FITC-conjugated BH3-Bim peptide from Vaccinia virus N-terminal GST-fused F1L expressed in Escherichia coli BL21 (DE3) by fluorescence polarization assay; design: species or system Orthopoxvirus vaccinia
Summary of the method: (§3)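 Fluorescence polarization competition with 10 nM BH3-Bim peptide against F1L or Bcl-2, run alongside N1L, with titrated ligand and a variable-slope dose-response fit for IC50. F1L construct: residues 35–190 from vaccinia WR as N-terminal GST fusion, expressed in E. coli BL21(DE3) (500 μM IPTG, 20 °C, 18 h), finished on Superdex 200 in 20 mM Tris pH 8.0, 100 mM NaCl.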

N1L (Vaccinia virus) [11] = target: N1L (Vaccinia virus) (UniProt Q49PX0); assay: Binding affinity to Vaccinia virus recombinant N1L expressed in Escherichia coli BL21 (DE3) assessed as protein melting temperature at 106 uM by differential scanning calorimetry; settings: Orthopoxvirus vaccinia
Summary of the method: (§4)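 DSC at 1 K/min scan rate under 3.0 atm. Samples in PBS with 1.0 mg/ml (71 μM) N1L, 2 or 5% DMSO, and compound at 71, 106 or 214 μM; DMSO-only reference. Melting temperature and enthalpy of unfolding (area under peak) taken from thermograms.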

N1L (Vaccinia virus) [12] = target: N1L (Vaccinia virus) (UniProt Q49PX0); assay: Binding affinity to Vaccinia virus recombinant N1L expressed in Escherichia coli BL21 (DE3) assessed as effect on enthalpy of protein unfolding at 106 uM by differential scanning calorimetry; settings: Orthopoxvirus vaccinia; summary of the method: as §4
N1L (Vaccinia virus) [13] = target: N1L (Vaccinia virus) (UniProt Q49PX0); assay: Binding affinity to Vaccinia virus recombinant N1L expressed in Escherichia coli BL21 (DE3) assessed as protein melting temperature at 71 uM by differential scanning calorimetry; settings: Orthopoxvirus vaccinia; summary of the method: as §4
N1L (Vaccinia virus) [14] = target: N1L (Vaccinia virus) (UniProt Q49PX0); assay: Binding affinity to Vaccinia virus recombinant N1L expressed in Escherichia coli BL21 (DE3) assessed as effect on enthalpy of protein unfolding at 71 uM by differential scanning calorimetry; settings: Orthopoxvirus vaccinia; summary of the method: as §4
Vaccinia virus [15] = assay: Antiviral activity against GFP-expressing Vaccinia virus WR infected in african green monkey CV1 cells after 2.5 days by fluorescence assay; type: functional, organism-based; settings: Orthopoxvirus vaccinia, CV-1, 60 h
Vaccinia virus [16] = assay: Antiviral activity against GFP-expressing Vaccinia virus WR infected in human HT1080 cells after 2.5 days by fluorescence assay; type: functional, organism-based; settings: Orthopoxvirus vaccinia, HT-1080, 60 h
Bcl-2-like protein 1 = Bcl-2-like protein 1 (Homo sapiens, UniProt Q07817); assay: Displacement of FITC-conjugated BH3-Bak peptide from human recombinant Bcl-XL expressed in Escherichia coli BL21 (DE3) by fluorescence polarization assay; summary of the method: as §1
[17] = target: Apoptosis regulator Bcl-2 (Homo sapiens, UniProt P10415); assay: Displacement of FITC-conjugated BH3-Bim peptide from human recombinant Bcl-2 expressed in Escherichia coli BL21 (DE3) by fluorescence polarization assay; summary of the method: as §3
Chain of Apoptosis regulator Bcl-2 (P10415 whole entry): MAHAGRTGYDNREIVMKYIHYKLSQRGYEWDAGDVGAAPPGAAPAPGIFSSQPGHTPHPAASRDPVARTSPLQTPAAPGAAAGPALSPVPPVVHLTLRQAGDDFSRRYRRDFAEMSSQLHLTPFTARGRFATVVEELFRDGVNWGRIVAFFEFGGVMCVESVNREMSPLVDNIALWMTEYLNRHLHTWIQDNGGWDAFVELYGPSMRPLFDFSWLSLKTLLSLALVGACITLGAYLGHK

Chain of Bcl-2-like protein 1 (Q07817 whole entry): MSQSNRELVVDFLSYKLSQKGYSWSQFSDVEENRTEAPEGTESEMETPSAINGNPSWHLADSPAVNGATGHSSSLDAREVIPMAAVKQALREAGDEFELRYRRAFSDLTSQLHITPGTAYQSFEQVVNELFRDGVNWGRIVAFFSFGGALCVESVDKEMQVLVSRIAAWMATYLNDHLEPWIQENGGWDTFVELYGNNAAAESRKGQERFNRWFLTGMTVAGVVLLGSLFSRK

Row | Structure (SMILES) | IC50 (N1L [1]) [nM] | IC50 (N1L [2]) [nM] | IC50 (N1L [3]) [nM] | Tm (N1L (Vaccinia virus) [11]) [°C] | Activity (N1L (Vaccinia virus) [12]) | also measured
1 | COc1ccc(C(C)c2cc(OC)c(OC)c(OC)c2)cc1 (stereo not given) | 5600 | 6600 | 5600 |  |  | Activity [4]: Non-toxic; Activity (HT-1080): Non-toxic; selectivity ratio [5]: 50; selectivity ratio [6]: 50
2 | COc1ccc(CCc2cc(OC)c(O)c(OC)c2)cc1 | 5000 | 7500 | 5000 |  |  | Tm (N1L (Vaccinia virus) [7]): 54.4 °C; Activity (N1L (Vaccinia virus) [8]): inactive
3 | Oc1cc(C(c2ccccc2)c2ccccc2)c2ccccc2c1O | 600 | 1900 | 600 | 54.9 | inactive | Activity (N1L (Vaccinia virus) [9]): Active; IC50 [10]: 1400 nM
4 | COc1cc(C(c2ccccc2)c2ccccc2)c2ccccc2c1O | 1800 | 2000 | 1800 |  |  | Tm (N1L (Vaccinia virus) [13]): 57.5 °C; Activity (N1L (Vaccinia virus) [14]): inactive
5 | COc1cc(-c2ccc3cc(OC)c(OC)c(OC)c3c2)cc(OC)c1OC | 900 | 1600 | 900 | 56.3 | inactive | Activity (N1L (Vaccinia virus) [9]): Active; IC50 [10]: 1700 nM; EC50 (Vaccinia virus [15]): 13200 nM; EC50 (Vaccinia virus [16]): 16900 nM; Activity [4]: Non-toxic; Activity (HT-1080): Non-toxic
6 | COc1cc(C(c2ccc(O)c(OC)c2)c2ccc(O)c(OC)c2)ccc1O | 8800 | 12400 | 8800 |  |  | 
7 | COc1ccc(/C(=N/c2ccc(C)cc2)c2ccccc2)cc1 | 1700 | 1700 |  |  |  | 
8 | Oc1ccc(/C=C/c2cc(O)cc(O)c2)cc1 [RESVERATROL] | 21900 | 21900 |  |  |  | IC50 (Bcl-2-like protein 1): 190000 nM; Tm (N1L (Vaccinia virus) [7]): 54.2 °C; Activity (N1L (Vaccinia virus) [8]): inactive
9 | COc1cc(C(=N\c2ccccc2)/C(=N/c2ccccc2)c2cc(OC)c(OC)c(OC)c2)cc(OC)c1OC | 2400 | 3500 | 2400 |  |  | 
10 | COc1ccc2ccccc2c1-c1c(O)ccc2ccccc12 | 1500 | 3600 | 1500 |  |  | 
11 | Oc1ccc(/C=N/c2ccccc2/N=C/c2ccc(O)c(O)c2)cc1O | 1200 | 1300 | 1200 | 52.3 | inactive | EC50 (Vaccinia virus [15]): 13200 nM; EC50 (Vaccinia virus [16]): 10900 nM; Activity [4]: Non-toxic; Activity (HT-1080): Non-toxic; selectivity ratio [5]: 5.6; selectivity ratio [6]: 5.6
12 | Oc1cc(Cc2ccccc2)c(Cc2ccccc2)cc1O | 900 | 1800 | 900 | 48.6 | inactive | IC50 [10]: 600 nM; IC50 [17]: 4700 nM; IC50 (Bcl-2-like protein 1): 8500 nM
